Measurements reported in ChEMBL document CHEMBL2146388, “Sinularosides A and B, bioactive 9,11-secosteroidal glycosides from the South China Sea soft coral Sinularia humilis Ofwegen” (J Nat Prod, 2012).
Activity calls are given as the source filed them. The rule behind the calls is not given here.

Experiments:
Microbotryum violaceum = experiment: Antifungal activity against Microbotryum violaceum assessed as zone of inhibition at 0.05 mg by agar diffusion method; type: functional; details: read-out: IZ
Summary of the method: (§1)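 Fungi are grown on MPY medium. A 9 mm sterile filter disk is loaded with 0.05 mg of compound (50 μL of a 1.0 mg/mL acetone solution), laid on the agar, and then sprayed with a fungal suspension. The inhibition zone is scored, with an acetone control.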

Zymoseptoria tritici = experiment: Antifungal activity against Septoria tritici assessed as zone of inhibition at 0.05 mg by agar diffusion method; type: functional; details: read-out: IZ; summary of the method: as §1
Caco-2 = experiment: Cytotoxicity against human Caco2 cells by MTT assay; type: functional, cell-based
Summary of the method: (§2)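 Growth inhibition is read colorimetrically by a modified MTT method on HepG2 or Caco-2 cells. Adriamycin is the positive control. IC50 is reported.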

HepG2 = experiment: Cytotoxicity against human HepG2 cells by MTT assay; type: functional, cell-based; summary of the method: as §2
Escherichia coli = experiment: Antibacterial activity against Escherichia coli assessed as zone of inhibition at 0.05 mg by agar diffusion method; type: functional; details: read-out: IZ
Summary of the method: (§3)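 Compound is dissolved in acetone at 1.0 mg/mL, and 0.05 mg is applied to a sterile 9 mm filter disk. The disk is placed on NB agar and sprayed with a bacterial suspension. Read-out is the inhibition zone around the disk. Acetone serves as the solvent control.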

[Chlorella] fusca = Antimicrobial activity against Chlorella fusca assessed as zone of inhibition at 0.05 mg by agar diffusion method; type: functional; details: Scenedesmus fuscus; read-out: IZ
Summary of the method: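 The microalga Chlorella fusca is tested on CP medium. A sterile 9 mm paper disk carries 0.05 mg of compound from a 1.0 mg/mL acetone solution and is placed on the agar, which is then sprayed with the algal suspension. The zone of growth inhibition is recorded, with acetone as control.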

Priestia megaterium = experiment: Antibacterial activity against Bacillus megaterium assessed as zone of inhibition at 0.05 mg by agar diffusion method; type: functional; details: read-out: IZ; summary of the method: as §3

Row | Compound | zone of inhibition at 50 µg/disc (Microbotryum violaceum) | zone of inhibition at 50 µg/disc (Zymoseptoria tritici) | growth inhibition (GI) (Caco-2) | growth inhibition (GI) (HepG2) | zone of inhibition at 50 µg/disc (Escherichia coli) | zone of inhibition at 50 µg/disc ([Chlorella] fusca) | zone of inhibition at 50 µg/disc (Priestia megaterium) | IC50 (Caco-2) | IC50 (HepG2)
1 | CC(=O)N1CCN(c2ccc(OCC3COC(Cn4ccnc4)(c4ccc(Cl)cc4Cl)O3)cc2)CC1 (configuration not stated) [KETOCONAZOLE] | 15 mm | 14 mm |  |  |  |  |  |  | 
2 | C=C(CC[C@@H](C)[C@H]1CC[C@@H]([C@@H]2CC=C3C[C@@H](O[C@@H]4O[C@@H](C)[C@@H](O)[C@@H](O)[C@@H]4O)CC[C@]3(C)C2=O)[C@]1(C)CCO)C(C)C [SINULAROSIDE A] | 17 mm | 14 mm | inactive | inactive | 0 mm | 12 mm | 30 mm |  | 
3 | CC1(C)S[C@@H]2[C@H](NC(=O)Cc3ccccc3)C(=O)N2[C@H]1C(=O)O [PENICILLIN G] |  |  |  |  | 20 mm |  | 28 mm |  | 
4 | COc1cccc2c1C(=O)c1c(O)c3c(c(O)c1C2=O)C[C@@](O)(C(=O)CO)C[C@@H]3O[C@H]1C[C@H](N)[C@H](O)[C@H](C)O1 [DOXORUBICIN] |  |  |  |  |  |  |  | 2700 nM | 2700 nM
5 | C=C(CC[C@@H](C)[C@H]1CC[C@@H]([C@@H]2CC=C3C[C@@H](O[C@@H]4O[C@@H](C)[C@@H](OC(C)=O)[C@@H](O)[C@@H]4O)CC[C@]3(C)C2=O)[C@]1(C)CCO)C(C)C [SINULAROSIDE B] | 17 mm | 15 mm | inactive | inactive | 0 mm | 14 mm | 30 mm |  | 
6 | CN[C@@H]1[C@H](O[C@H]2[C@H](O[C@H]3[C@H](O)[C@@H](O)[C@H](N=C(N)N)[C@@H](O)[C@@H]3N=C(N)N)O[C@@H](C)[C@]2(O)C=O)O[C@@H](CO)[C@H](O)[C@H]1O [STREPTOMYCIN] |  |  |  |  | 25 mm |  | 30 mm |  | 
